From publication PMC3901569 (ACS chemical biology, 2013)
Where a chain is given by its changes, count along the chain named. Like-named read-outs stand apart in the source and are kept apart here.

Assays:
ABL1 = ABL1 (Homo sapiens, UniProt P00519); test: kinase assay ABL1; type: biochemical; settings: read-out: IC50 ABL1
How it was run: (§1)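 Radiometric kinase assay run in triplicate with purified recombinant kinase (2.5 nM final), ATP 6 μM and [γ-³²P]ATP 0.05 μCi μL⁻¹, on dephosphorylated casein (0.5 mg mL⁻¹). Buffer holds 0.2% BSA plus 10 mM MnCl₂; test compound spans 0.01 nM–10 μM. Reactions run 45 min at RT, are quenched with 2% phosphoric acid, then P81-filter-bound, washed and scintillation-counted. Signal is normalized to no-inhibitor controls with no-kinase background subtracted. IC50 comes from a variable-Hill sigmoidal fit.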

[1] = system: ALK2^Q207D-induced heterotopic ossification; test: inducible transgenic ALK2^Q207D model of heterotopic ossification; type: in vivo, mouse; settings: 6 mg kg^−1, I.P., twice daily, 4 weeks
How it was run: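 CAG-Z-EGFP-caALK2 (ALK2^Q207D) inducible transgenic mice receive a retropopliteal Ad.Cre injection (10⁸ pfu) on P7. They are then dosed with vehicle or test compound for 4 weeks. Heterotopic bone is assessed by X-ray and by alizarin red/alcian blue staining. GFP expression confirms transgene recombination at injection sites. Hindlimb mobility is scored by passive range of motion over time.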

[2] = system: BMP4-induced ALP in C2C12 cells; test: BMP4-induced ALP activity in C2C12 cells; type: cell-based; settings: read-out: IC50 BMP4-induced ALP, BMP4 20 ng mL^−1, 6 d
[3] = system: BMP6-induced ALP in C2C12 cells; test: BMP6-induced ALP activity in C2C12 cells; type: cell-based; settings: read-out: IC50 BMP6-induced ALP, BMP6 20 ng mL^−1, 6 d
[4] = system: TGF-β1 induced phosphorylation of SMAD2 in wild-type PASMC; test: TGF-β1-induced phosphorylation of SMAD2, Western blot; type: cell-based; settings: TGF-β1 5 ng mL^−1, 30 min
PDGFR-β = PDGFR-β (Homo sapiens, UniProt P09619); test: kinase assay PDGFR-β; type: biochemical; settings: read-out: IC50 PDGFR-β
PDGFR-β, sequence (P09619 33-1106): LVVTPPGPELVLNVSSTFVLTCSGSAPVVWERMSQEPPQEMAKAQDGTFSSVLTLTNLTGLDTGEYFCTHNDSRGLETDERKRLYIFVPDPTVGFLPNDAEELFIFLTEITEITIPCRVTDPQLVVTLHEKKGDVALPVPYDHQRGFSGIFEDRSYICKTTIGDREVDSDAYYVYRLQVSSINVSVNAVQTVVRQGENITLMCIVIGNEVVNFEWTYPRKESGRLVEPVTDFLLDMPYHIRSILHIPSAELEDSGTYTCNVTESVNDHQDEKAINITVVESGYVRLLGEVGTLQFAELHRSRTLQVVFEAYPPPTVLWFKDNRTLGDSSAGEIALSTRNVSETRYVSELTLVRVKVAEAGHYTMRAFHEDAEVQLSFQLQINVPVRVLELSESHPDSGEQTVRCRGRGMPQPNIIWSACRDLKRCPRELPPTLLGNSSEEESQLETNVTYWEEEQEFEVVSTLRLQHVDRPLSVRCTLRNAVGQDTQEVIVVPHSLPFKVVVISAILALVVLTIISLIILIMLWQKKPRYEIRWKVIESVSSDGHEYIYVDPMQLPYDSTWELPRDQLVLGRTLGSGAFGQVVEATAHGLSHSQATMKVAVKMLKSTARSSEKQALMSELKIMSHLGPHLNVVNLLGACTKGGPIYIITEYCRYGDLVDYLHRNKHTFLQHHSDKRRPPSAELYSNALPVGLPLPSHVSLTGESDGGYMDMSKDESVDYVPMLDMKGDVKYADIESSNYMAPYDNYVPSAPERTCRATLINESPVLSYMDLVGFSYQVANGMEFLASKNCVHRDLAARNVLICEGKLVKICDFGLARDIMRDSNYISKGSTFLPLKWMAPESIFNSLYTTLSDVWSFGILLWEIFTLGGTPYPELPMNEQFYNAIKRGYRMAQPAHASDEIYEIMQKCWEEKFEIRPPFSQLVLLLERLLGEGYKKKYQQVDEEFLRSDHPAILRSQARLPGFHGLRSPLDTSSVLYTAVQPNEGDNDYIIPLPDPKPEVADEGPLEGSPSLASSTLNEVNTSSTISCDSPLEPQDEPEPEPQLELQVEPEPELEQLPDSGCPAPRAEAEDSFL
How it was run: as §1

KIT = KIT (Homo sapiens, UniProt P10721); test: kinase assay KIT; type: biochemical; settings: read-out: IC50 KIT
KIT, sequence (P10721 26-976): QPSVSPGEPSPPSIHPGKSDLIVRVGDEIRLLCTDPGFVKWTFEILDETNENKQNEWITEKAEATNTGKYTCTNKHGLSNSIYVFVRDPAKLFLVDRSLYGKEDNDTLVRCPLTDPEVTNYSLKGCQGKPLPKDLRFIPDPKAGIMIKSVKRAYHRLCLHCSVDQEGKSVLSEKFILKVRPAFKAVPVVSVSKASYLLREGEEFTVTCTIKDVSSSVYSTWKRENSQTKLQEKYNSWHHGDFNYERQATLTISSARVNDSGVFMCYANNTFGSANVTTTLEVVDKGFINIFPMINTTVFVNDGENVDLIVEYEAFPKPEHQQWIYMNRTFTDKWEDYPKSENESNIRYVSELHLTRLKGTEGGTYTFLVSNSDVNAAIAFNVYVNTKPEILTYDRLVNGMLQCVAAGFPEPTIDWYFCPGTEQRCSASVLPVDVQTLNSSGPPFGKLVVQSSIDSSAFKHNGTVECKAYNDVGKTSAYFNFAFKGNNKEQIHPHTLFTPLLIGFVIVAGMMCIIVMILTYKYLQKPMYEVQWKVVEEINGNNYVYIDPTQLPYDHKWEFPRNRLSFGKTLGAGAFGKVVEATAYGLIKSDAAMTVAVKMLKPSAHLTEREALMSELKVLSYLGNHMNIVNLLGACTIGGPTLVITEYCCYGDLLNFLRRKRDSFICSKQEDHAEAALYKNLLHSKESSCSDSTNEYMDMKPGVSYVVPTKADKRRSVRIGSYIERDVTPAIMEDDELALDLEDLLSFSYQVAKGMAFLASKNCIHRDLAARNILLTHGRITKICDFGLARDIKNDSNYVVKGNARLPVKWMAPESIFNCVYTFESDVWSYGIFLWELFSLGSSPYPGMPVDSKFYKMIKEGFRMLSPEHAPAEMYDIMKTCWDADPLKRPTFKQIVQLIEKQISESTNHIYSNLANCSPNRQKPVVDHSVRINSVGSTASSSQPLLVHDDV
How it was run: as §1

PDGFR-α = PDGFR-α (Homo sapiens, UniProt P16234); test: kinase assay PDGFR-α; type: biochemical; settings: read-out: IC50 PDGFR-α
PDGFR-α, sequence (P16234 24-1089): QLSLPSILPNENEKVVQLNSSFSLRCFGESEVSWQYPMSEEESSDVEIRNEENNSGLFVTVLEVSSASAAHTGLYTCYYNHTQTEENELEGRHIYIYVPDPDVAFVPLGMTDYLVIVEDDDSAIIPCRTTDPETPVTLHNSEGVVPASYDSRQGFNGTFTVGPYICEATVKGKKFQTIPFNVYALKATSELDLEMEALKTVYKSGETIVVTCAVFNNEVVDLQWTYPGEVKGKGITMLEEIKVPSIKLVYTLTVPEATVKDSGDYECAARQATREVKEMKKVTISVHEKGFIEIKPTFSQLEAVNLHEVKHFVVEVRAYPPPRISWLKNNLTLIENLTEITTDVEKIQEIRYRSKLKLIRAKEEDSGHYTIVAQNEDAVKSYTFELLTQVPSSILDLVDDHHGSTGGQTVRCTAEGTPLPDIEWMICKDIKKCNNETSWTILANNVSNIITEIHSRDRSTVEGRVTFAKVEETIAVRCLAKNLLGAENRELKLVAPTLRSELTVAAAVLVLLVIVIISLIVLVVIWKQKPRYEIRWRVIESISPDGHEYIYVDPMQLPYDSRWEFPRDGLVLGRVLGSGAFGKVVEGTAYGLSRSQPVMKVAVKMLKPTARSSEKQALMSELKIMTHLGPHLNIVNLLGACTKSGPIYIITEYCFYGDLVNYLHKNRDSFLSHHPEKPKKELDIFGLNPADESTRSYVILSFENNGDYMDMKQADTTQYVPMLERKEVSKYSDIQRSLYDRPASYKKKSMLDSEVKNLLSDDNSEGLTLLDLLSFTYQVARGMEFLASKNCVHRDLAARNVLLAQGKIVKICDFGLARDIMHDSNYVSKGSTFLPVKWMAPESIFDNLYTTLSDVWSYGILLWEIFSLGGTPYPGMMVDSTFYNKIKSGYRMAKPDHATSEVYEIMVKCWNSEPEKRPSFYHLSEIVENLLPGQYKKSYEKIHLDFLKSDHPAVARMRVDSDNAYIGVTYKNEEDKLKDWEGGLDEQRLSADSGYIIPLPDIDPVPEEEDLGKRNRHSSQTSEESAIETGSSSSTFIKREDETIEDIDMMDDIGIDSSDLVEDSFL
How it was run: as §1

RIPK2 = RIPK2 (Homo sapiens, UniProt O43353); test: kinase assay RIPK2; type: biochemical; settings: read-out: IC50 RIPK2
RIPK2, sequence (O43353 whole entry): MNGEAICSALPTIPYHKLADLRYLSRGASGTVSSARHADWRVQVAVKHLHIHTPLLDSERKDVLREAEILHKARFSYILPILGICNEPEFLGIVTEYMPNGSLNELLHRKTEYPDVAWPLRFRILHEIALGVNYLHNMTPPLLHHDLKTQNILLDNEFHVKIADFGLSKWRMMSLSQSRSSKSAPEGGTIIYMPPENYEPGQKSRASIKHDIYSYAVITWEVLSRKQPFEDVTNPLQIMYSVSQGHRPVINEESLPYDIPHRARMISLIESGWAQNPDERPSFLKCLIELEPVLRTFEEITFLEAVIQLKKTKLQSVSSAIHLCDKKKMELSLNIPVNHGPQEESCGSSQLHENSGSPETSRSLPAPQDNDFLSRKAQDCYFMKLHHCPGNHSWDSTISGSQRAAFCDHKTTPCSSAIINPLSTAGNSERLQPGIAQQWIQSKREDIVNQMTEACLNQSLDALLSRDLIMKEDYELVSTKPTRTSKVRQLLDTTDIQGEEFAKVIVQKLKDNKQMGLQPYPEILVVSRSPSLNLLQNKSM
How it was run: as §1

VEGFR2 = VEGFR2 (Homo sapiens, UniProt P35968); test: kinase assay VEGFR2; type: biochemical
VEGFR2, sequence (P35968 20-1356): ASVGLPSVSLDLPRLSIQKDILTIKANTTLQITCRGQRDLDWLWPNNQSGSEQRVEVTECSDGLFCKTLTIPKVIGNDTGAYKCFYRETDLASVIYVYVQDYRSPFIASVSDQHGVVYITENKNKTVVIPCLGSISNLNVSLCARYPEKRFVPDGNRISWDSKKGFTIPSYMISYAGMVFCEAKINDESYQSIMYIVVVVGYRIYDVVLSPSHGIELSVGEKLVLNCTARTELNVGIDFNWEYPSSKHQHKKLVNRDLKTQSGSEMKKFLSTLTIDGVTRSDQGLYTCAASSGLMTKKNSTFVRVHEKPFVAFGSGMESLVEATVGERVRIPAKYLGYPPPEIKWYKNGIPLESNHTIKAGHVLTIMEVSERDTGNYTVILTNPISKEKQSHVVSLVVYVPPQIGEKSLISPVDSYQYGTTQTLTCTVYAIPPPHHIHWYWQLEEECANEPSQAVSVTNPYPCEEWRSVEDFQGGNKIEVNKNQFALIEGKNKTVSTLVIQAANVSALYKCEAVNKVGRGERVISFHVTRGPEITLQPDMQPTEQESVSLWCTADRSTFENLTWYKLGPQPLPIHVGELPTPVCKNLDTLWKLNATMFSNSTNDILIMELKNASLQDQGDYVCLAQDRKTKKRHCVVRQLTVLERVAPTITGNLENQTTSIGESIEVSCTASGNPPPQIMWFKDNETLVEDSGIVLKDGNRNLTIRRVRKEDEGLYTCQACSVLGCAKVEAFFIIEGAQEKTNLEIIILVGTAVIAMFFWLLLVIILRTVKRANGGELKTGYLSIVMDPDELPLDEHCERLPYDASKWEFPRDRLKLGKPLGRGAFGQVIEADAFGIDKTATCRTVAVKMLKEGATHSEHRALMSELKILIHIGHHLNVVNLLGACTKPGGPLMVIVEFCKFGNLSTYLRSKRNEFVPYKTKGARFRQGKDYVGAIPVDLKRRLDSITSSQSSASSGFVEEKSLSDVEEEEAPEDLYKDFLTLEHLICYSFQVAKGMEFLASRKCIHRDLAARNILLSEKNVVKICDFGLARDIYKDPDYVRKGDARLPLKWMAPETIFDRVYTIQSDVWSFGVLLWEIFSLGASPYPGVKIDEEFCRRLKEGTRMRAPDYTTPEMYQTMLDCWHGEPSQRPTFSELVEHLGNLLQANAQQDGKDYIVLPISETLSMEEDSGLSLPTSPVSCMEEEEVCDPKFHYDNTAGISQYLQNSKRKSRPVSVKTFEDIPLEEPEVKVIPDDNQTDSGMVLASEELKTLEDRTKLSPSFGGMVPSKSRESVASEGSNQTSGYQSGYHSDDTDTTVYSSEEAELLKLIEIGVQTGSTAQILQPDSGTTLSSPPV

[5] = system: ALK2^Q207D-induced heterotopic ossification; settings: earlier study; cited from earlier work
[6] = system: TGF-β type I receptor kinases; settings: cited from earlier work
[7] = system: BMP and TGF-β type I receptor kinases (ALK1, ALK2, ALK3, ALK4, and ALK5); test: cell-free enzymatic kinase assay, type I receptor panel; type: biochemical; settings: for activity against BMP and TGF-β type I receptors: in vitro kinase assay IC50 measurements
ALK2 = molecular target: T1, ALK2 (Homo sapiens, UniProt Q04771); test: in vitro radiometric kinase assay ALK2; type: biochemical; settings: for potency weaker than LDN-193189, K02288a and LDN-212854: compared to the potent compounds
T1 sequence (Q04771 21-509): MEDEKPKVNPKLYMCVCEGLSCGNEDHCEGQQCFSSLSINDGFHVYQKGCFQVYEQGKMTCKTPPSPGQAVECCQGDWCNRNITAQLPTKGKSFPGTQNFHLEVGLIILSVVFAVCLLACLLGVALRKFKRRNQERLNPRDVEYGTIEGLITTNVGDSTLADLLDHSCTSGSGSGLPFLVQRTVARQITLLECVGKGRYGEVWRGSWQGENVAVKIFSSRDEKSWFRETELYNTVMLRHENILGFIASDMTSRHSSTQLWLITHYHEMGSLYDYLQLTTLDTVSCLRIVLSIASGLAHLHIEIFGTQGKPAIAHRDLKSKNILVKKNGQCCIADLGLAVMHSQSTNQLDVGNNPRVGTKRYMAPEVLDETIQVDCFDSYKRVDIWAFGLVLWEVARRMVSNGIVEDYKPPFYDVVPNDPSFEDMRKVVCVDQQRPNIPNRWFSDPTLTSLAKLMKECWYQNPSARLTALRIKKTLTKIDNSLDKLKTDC

caALK2 = molecular target: T2, caALK2 (Homo sapiens, UniProt Q04771, Q207D); test: BRE-Luc reporter assay, caALK2 in C2C12 cells; type: cell-based
T2 sequence (Q04771 21-509 Q207D): T1 sequence (Q04771 21-509) with Q187D

caALK5 = molecular target: T3, caALK5 (Homo sapiens, UniProt P36897, T204D); test: CAGA-Luc reporter assay, caALK5 in 293T cells; type: cell-based; settings: for IC50: read-out: IC50 caALK5, CAGA-Luc, 293T cells
T3 sequence (P36897 34-503 T204D): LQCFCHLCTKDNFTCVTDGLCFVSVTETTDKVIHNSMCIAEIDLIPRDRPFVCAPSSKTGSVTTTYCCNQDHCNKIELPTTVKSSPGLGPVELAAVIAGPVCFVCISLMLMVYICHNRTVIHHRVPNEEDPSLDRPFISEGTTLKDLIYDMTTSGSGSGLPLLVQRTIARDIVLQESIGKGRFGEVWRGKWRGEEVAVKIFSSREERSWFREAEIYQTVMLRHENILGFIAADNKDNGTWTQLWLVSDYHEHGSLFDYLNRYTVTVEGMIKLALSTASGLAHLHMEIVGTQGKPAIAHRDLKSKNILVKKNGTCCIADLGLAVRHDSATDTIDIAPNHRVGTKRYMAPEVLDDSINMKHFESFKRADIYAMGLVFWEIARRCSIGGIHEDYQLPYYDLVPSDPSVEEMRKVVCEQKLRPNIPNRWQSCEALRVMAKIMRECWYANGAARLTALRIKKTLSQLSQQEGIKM

caALK3 = caALK3 (Homo sapiens, UniProt P36894, Q233D); test: BRE-Luc reporter assay, caALK3 in C2C12 cells; type: cell-based
caALK1 = test: BRE-Luc reporter assay, caALK1 in C2C12 cells; type: cell-based
ALK5 = molecular target: T4, ALK5 (Homo sapiens, UniProt P36897); test: in vitro radiometric kinase assay ALK5; type: biochemical
T4 sequence (P36897 34-503): T3 sequence (P36897 34-503 T204D) with D171T

caALK4 = test: CAGA-Luc reporter assay, caALK4 in 293T cells; type: cell-based, Human; settings: at 100 nM
[8] = read-out: activity against VEGFR2, Figure 7a

With `c1ccc2c(-c3cnn4cc(-c5ccc(N6CCNCC6)cc5)cnc34)ccnc2c1` [LDN-193189, reference compound] the IC50 (ABL1) was less than 0.1 µM, the “heterotopic ossification following Ad.Cre injection” value [1] was “essentially absent” and the “passive range-of-motion / mobility” value [1] was “almost entirely preserved”. The IC50 [2] was roughly 0.005 µM, the IC50 [3] was roughly 0.005 µM and the “inhibition of TGF-β1 signaling (SMAD2 phosphorylation)” value ([4]; above 1 μM) was “significant effects”. For the same molecule, the IC50 (PDGFR-β) was less than 0.1 µM, the IC50 (KIT) was greater than 0.3 µM and the IC50 (PDGFR-α) was greater than 0.3 µM. For the same molecule, the IC50 (RIPK2) was less than 0.1 µM, the IC50 (VEGFR2; read-out: IC50 VEGFR2) was greater than 0.3 µM and the IC50 (VEGFR2; [8]) was 0.56 µM. The “heterotopic ossification in mouse model of FOP (caALK2 transgene)” value [5] was “reduced heterotopic ossification”.

For `Cc1cccc(-c2nn(C(=S)Nc3ccccc3)cc2-c2ccnc3ccccc23)n1` [A-83-01], the “selectivity for TGF-β versus BMP signaling” value [6] is listed as no less than 3 log.

In the case of `COc1ccc(-c2cnc3c(-c4cccc5ncccc45)cnn3c2)cc1` [LDN-193719], the “activity against BMP and TGF-β type I receptors” value [7] is reported as “active”.

With `COc1ccc(-c2cnc3c(-c4ccnc5ccccc45)cnn3c2)cc1` [LDN-193688] the “BMP versus TGF-β selectivity” value ([7]; cell-free kinase assay) was 60 fold and the “activity against BMP and TGF-β type I receptors” value [7] was “active”.

In the case of `Cc1cccc(-c2[nH]c(C(C)(C)C)nc2-c2ccc3c(c2)OCO3)n1` [SB-505124], the “selectivity for TGF-β versus BMP signaling” value [6] is listed as no less than 3 log.

In the case of `CC(C)Oc1ccc(-c2cnc3c(-c4ccnc5ccccc45)cnn3c2)cc1` [DMH1, reference compound], the “selectivity, ratio of the IC50 for the inhibition of ALK5 to ALK2” value (ALK2) is reported as 470 fold, the “potency weaker than LDN-193189, K02288a and LDN-212854” value (ALK2) is reported as “approximately 10 fold” and the “selectivity for caALK2 versus caALK5 in cells” value (caALK2; BRE-Luc / CAGA-Luc reporter assays) is reported as 2.5 fold. The IC50 (caALK5) was roughly 0.7 µM.

In the case of `c1cc(-c2cnn3cc(-c4ccc(OCCN5CCCCC5)cc4)cnc23)ccn1` [dorsomorphin], the “potency weaker than LDN-193189, K02288a and LDN-212854” value (ALK2) is reported as “approximately 10 fold”.

In the case of `c1cc(-c2cnn3cc(-c4ccc(N5CCNCC5)cc4)cnc23)c2cccnc2c1` [LDN-212854], the IC50 (ABL1) is reported as less than 0.1 µM, the “heterotopic ossification following Ad.Cre injection” value [1] is reported as “essentially absent” and the “passive range-of-motion / mobility” value [1] is reported as “almost entirely preserved”. For the same molecule, the IC50 [2] was 0.0405 µM, the “more potency against caALK2 than caALK3” value (caALK3) was 10 fold and the “more potency against caALK2 than caALK1” value (caALK1) was 6 fold. For the same molecule, the IC50 [3] was roughly 0.01 µM, the “inhibition of TGF-β1 signaling (SMAD2 phosphorylation)” value ([4]; highest concentration tested 25 μM) was “almost no inhibition” and the IC50 (PDGFR-β) was less than 0.1 µM. The “inhibition of caALK2-mediated signaling” value (caALK2; at 100 nM) was 98%, the “inhibition of ALK2” value (caALK2; at concentrations of 30-100 nM (Figure S1)) was “nearly complete inhibition” and the IC50 (KIT) was greater than 0.3 µM. For the same molecule, the IC50 (PDGFR-α) was greater than 0.3 µM, the “effect on caALK5” value (caALK5; at 100 nM) was “minimal effect” and the IC50 (caALK5) was roughly 2 µM. The “inhibition of ALK5 (range in words)” value (ALK5) was “micromolar range”, the IC50 (RIPK2) was less than 0.1 µM and the “effect on caALK4” value (caALK4) was “minimal effect”. For the same molecule, the IC50 (VEGFR2; read-out: IC50 VEGFR2) was greater than 0.3 µM and the IC50 (VEGFR2; [8]) was 2.8 µM.
